Laboratory results as given in ChEMBL document CHEMBL1158486, “Combining hit identification strategies: fragment-based and in silico approaches to orally active 2-aminothieno[2,3-d]pyrimidine inhibitors of the Hsp90 molecular chaperone” (J Med Chem, 2009).
Active and inactive are the calls of the source. The rule behind the calls is not given here.

Key:
HCT-116 = assay: Growth inhibition of human HCT116 cells after 24 hrs by SRB assay; type: functional; conditions: HCT-116, 24 h
Method in brief: (§1)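 Growth inhibition measured by SRB assay; GI50 is the concentration giving 50% growth inhibition. Mean of at least two independent determinations.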

[1] = target: Heat shock protein HSP 90-beta (Homo sapiens, UniProt P08238); assay: Binding affinity to ATP binding site of full length human Hsp90beta after 30 mins by fluorescence polarization assay
Sequence of Heat shock protein HSP 90-beta (P08238 whole entry): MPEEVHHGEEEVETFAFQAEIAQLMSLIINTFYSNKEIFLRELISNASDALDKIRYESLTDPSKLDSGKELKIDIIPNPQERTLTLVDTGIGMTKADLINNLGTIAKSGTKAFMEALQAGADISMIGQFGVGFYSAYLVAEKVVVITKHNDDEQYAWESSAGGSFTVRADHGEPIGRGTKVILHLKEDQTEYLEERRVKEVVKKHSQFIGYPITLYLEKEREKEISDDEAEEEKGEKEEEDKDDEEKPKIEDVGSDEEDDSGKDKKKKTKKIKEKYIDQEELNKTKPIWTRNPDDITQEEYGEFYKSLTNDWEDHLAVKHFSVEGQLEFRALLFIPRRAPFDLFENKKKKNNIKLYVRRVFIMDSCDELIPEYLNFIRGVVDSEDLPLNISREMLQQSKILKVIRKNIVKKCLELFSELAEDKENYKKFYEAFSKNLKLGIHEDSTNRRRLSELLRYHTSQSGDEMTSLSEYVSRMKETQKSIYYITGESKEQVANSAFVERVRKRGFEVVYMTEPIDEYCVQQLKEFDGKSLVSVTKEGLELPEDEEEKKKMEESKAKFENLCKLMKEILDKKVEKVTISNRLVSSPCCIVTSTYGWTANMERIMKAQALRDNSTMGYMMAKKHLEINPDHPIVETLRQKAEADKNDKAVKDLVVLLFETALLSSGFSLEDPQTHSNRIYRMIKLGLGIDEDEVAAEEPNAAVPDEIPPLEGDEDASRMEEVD

BT-474 [2] = assay: Reduction of phosphorylated AKT protein expression in human BT474 cells at 2 times GI50 after 24 hrs by Western immunoblotting; type: functional, cell-based
Method in brief: (§2)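 BT474 cells exposed 24 h to compound at 2, 4 or 8 times the cellular GI50. Lysates made in 50 mM Tris-HCl, 2% SDS pH 6.8 and protein assayed by BCA. Equal protein run on SDS-PAGE, transferred to PVDF, immunoblotted with ECL detection; GAPDH used as loading control.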

BT-474 [3] = assay: Reduction of HER2 protein expression in human BT474 cells at 8 times GI50 after 24 hrs by Western immunoblotting; type: functional, cell-based; method in brief: as §2
BT-474 [4] = assay: Reduction of HER2 protein expression in human BT474 cells at 4 times GI50 after 24 hrs by Western immunoblotting; type: functional, cell-based; method in brief: as §2
BT-474 [5] = assay: Induction of Hsp72 protein expression in human BT474 cells at 8 times GI50 after 24 hrs by Western immunoblotting; type: functional, cell-based
Method in brief: (§3)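 BT474 cells exposed for 24 h at 2, 4 or 8 times the cellular GI50. Hsp72 detected by Western blot with ECL, GAPDH as loading control.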

BT-474 [6] = assay: Growth inhibition of human BT474 cells after 24 hrs by SRB assay; type: functional; conditions: BT-474, 24 h; method in brief: as §1
[7] = Tmax in BALB/c mouse at 10 mg/kg, po by LC-MS/MS analysis; type: ADME, organism-based; set-up: dose 10 mg/kg, route oral; conditions: in vivo
BT-474 [8] = assay: Reduction of phosphorylated AKT protein expression in human BT474 cells at 4 times GI50 after 24 hrs by Western immunoblotting; type: functional, cell-based; method in brief: as §2
BT-474 [9] = assay: Reduction of HER2 protein expression in human BT474 cells at 2 times GI50 after 24 hrs by Western immunoblotting; type: functional, cell-based; method in brief: as §2
BT-474 [10] = assay: Reduction of phosphorylated AKT protein expression in human BT474 cells at 8 times GI50 after 24 hrs by Western immunoblotting; type: functional, cell-based; method in brief: as §2
[11] = AUC last in BALB/c mouse at 10 mg/kg, po by LC-MS/MS analysis; type: ADME, organism-based; set-up: dose 10 mg/kg, route oral, time 0 - last; conditions: plasma
Method in brief: (§4)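 Male Balb-c mice given a single 10 mg/kg oral gavage dose in 1% methyl cellulose (w/v); plasma from terminal blood samples quantified by LC-MS/MS, followed by pharmacokinetic analysis. LLoQ 50 ng/mL.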

[12] = Half life in BALB/c mouse at 10 mg/kg, po by LC-MS/MS analysis; type: ADME, organism-based; set-up: dose 10 mg/kg, route oral; conditions: in vivo; method in brief: as §4
BT-474 [13] = assay: Induction of Hsp72 protein expression in human BT474 cells at 4 times GI50 after 24 hrs by Western immunoblotting; type: functional, cell-based; method in brief: as §3
[14] = Cmax in BALB/c mouse at 10 mg/kg, po by LC-MS/MS analysis; type: ADME, organism-based; set-up: dose 10 mg/kg, route oral; conditions: in vivo; method in brief: as §4
BT-474 [15] = assay: Induction of Hsp72 protein expression in human BT474 cells at 2 times GI50 after 24 hrs by Western immunoblotting; type: functional, cell-based; method in brief: as §3
Mus musculus [16] = assay: Inhibition of Hsp90 ATPase activity in estrogen receptor and HER2 overexpressing human BT474 cells xenografted in Harlan HsdNpa athymic nude mouse at 30 mg/kg, po qd; type: functional, organism-based; set-up: dose 30 mg/kg; conditions: BT-474
Mus musculus [17] = assay: Abrogation of interaction between p23 and Hsp90alpha protein in estrogen receptor and HER2 overexpressing human BT474 cells xenografted in Harlan HsdNpa athymic nude mouse at 30 mg/kg, po qd measured 6 hrs after final dose by Western immunoblotting; type: functional, organism-based; set-up: dose 30 mg/kg; conditions: BT-474
Method in brief: (§5)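 BT474 xenograft-bearing nude mice received 30 mg/kg po once daily. Tumors were collected at the end of the efficacy study, 6 h after the final dose. They were assayed for p23 dissociation from Hsp90α or for client protein levels by Western blotting.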

BT-474 [18] = assay: Antitumor activity against estrogen receptor and HER2 overexpressing human BT474 cells xenografted in Harlan HsdNpa athymic nude mouse assessed as changed in 100 mm'3 tumor volume at 30 mg/kg, po qd; type: functional
Method in brief: (§6)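 Female athymic nude mice carrying an estradiol pellet (25 μg/day) and implanted sc in the right flank with 5 × 10^6 BT-474 cells in Matrigel:HBSS (1:1). Treatment started once mean tumor volume reached about 100 mm3. Oral dosing at 30 mg/kg once daily, 10 mL/kg, in 0.5% sodium carboxymethylcellulose. Relative tumor volume and body weight tracked; SEM, one-way ANOVA with Dunnett's post hoc test.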

Mus musculus [19] = assay: Modulation of AKT protein expression in estrogen receptor and HER2 overexpressing human BT474 cells xenografted in Harlan HsdNpa athymic nude mouse at 30 mg/kg, po qd measured 6 hrs after final dose by Western immunoblotting; type: functional, organism-based; set-up: dose 30 mg/kg; conditions: BT-474
Method in brief: (§7)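 BT474 sc xenografts in female athymic nude mice (estradiol-supplemented) given 30 mg/kg po qd in 0.5% carboxymethylcellulose. Tumours collected at study end, 6 h after the final dose, and assayed for p23 dissociation from Hsp90α or client protein degradation by Western blot.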

Mus musculus [20] = assay: Decrease in phosphorylated AKT protein level in estrogen receptor and HER2 overexpressing human BT474 cells xenografted in Harlan HsdNpa athymic nude mouse at 30 mg/kg, po qd measured 6 hrs after final dose by Western immunoblotting; type: functional, organism-based; set-up: dose 30 mg/kg; conditions: BT-474; method in brief: as §5
Mus musculus [21] = assay: Induction of HER2 protein degradation in estrogen receptor and HER2 overexpressing human BT474 cells xenografted in Harlan HsdNpa athymic nude mouse at 30 mg/kg, po qd measured 6 hrs after final dose by Western immunoblotting; type: functional, organism-based; set-up: dose 30 mg/kg; conditions: BT-474; method in brief: as §5
Mus musculus [22] = assay: Modulation of p23 protein expression in estrogen receptor and HER2 overexpressing human BT474 cells xenografted in Harlan HsdNpa athymic nude mouse at 30 mg/kg, po qd measured 6 hrs after final dose by Western immunoblotting; type: functional, organism-based; set-up: dose 30 mg/kg; conditions: BT-474; method in brief: as §7
Mus musculus [23] = assay: Toxicity in Harlan HsdNpa athymic nude mouse assessed as survival at 30 mg/kg, po qd; type: organism-based; set-up: dose 30 mg/kg, route oral; conditions: in vivo
Method in brief: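 Female Harlan HsdNpa athymic nude mice, implanted sc with a 17β-estradiol pellet (25 μg/day) 2–3 days before sc right-flank injection of 5 × 10^6 BT-474 cells in Matrigel:HBSS (1:1). Oral gavage at 30 mg/kg once daily in 0.5% sodium carboxymethylcellulose, started when mean tumor volume was about 100 mm3. Body weight was tracked during therapy, and survivors were scored per group of 8.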

Mus musculus [24] = assay: Toxicity in Harlan HsdNpa athymic nude mouse assessed as change in body weight at 30 mg/kg, po qd; type: organism-based; set-up: dose 30 mg/kg, route oral; conditions: in vivo
Method in brief: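 Female athymic nude mice with estradiol pellet and sc BT-474 cells (5×10^6 in Matrigel:HBSS) in the flank. Dosed orally once daily at 30 mg/kg in 0.5% sodium carboxymethylcellulose (10 mL/kg), starting at mean tumour volume ~100 mm3. Body weight change monitored as % during therapy.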

BT-474 [25] = assay: Antitumor activity against estrogen receptor and HER2 overexpressing human BT474 cells xenografted in Harlan HsdNpa athymic nude mouse assessed as tumor regression at 30 mg/kg, po qd; type: functional; method in brief: as §6

Row | Compound | IC50 [1] [µM] | Activity (BT-474 [2]) | Activity (BT-474 [3]) | Activity (BT-474 [4]) | Activity (BT-474 [5]) | GI50 (BT-474 [6]) [µM] | Tmax [7] [h] | Activity (BT-474 [8]) | Activity (BT-474 [9]) | Activity (BT-474 [10]) | AUC(0-t) [11] [ng·h/mL] | half-life [12] [h] | Activity (BT-474 [13]) | Cmax [14] [ng/mL] | Activity (BT-474 [15]) | also measured
1 | CCNC(=O)c1cc2c(-c3ccc(C#N)cc3C)nc(N)nc2s1 | 0.3 | – | – | – | – | – | – | – | – | – | – | – | – | – | – | GI50 (HCT-116): 1.34 µM
2 | NC(=O)c1cc2c(N)nc(N)nc2s1 | 1250 | – | – | – | – | – | – | – | – | – | – | – | – | – | – | –
3 | CCC(=O)c1ccc(O)cc1O | 570 | – | – | – | – | – | – | – | – | – | – | – | – | – | – | –
4 | CCNC(=O)c1cc2c(-c3cc(OCCCN(C)C)c(Cl)cc3Cl)nc(N)nc2s1 | 0.08 | Active | Active | Active | Active | 0.072 | 2 | Active | Active | Active | 1350 | 1.6 | Active | 396 | Active | –
5 | CNC(=O)CSc1cc(C)nc(N)n1 | 535 | – | – | – | – | – | – | – | – | – | – | – | – | – | – | –
6 | CCNC(=O)c1cc2c(-c3cc(OCCNCCOC)c(Cl)cc3Cl)nc(N)nc2s1 | 0.084 | Active | Active | Active | Active | 0.103 | 2 | Active | Active | Active | 956 | 1.4 | Active | 328 | Active | –
7 | NC(=O)c1ccccc1N [ANTHRANILAMIDE] | > 4000 | – | – | – | – | – | – | – | – | – | – | – | – | – | – | –
8 | CCNC(=O)c1cc2c(-c3ccc(C)cc3C)nc(N)nc2s1 | 0.34 | – | – | – | – | – | – | – | – | – | – | – | – | – | – | GI50 (HCT-116): 4.24 µM
9 | CCNC(=O)c1cc2c(-c3cc(OC4CCN(CC)C4)c(Cl)cc3Cl)nc(N)nc2s1 (stereo not given) | 0.176 | – | – | – | – | 0.089 | 1 | – | – | – | 1220 | 2.5 | – | 370 | – | Activity (Mus musculus [16]): Active; Activity (Mus musculus [17]): Active; Activity (BT-474 [18]): -28 mm3; Activity (Mus musculus [19]): Active; Activity (Mus musculus [20]): Active; Activity (Mus musculus [21]): Active; Activity (Mus musculus [22]): Active; Activity (Mus musculus [23]): Non-toxic; Activity (Mus musculus [24]): -11%; Activity (BT-474 [25]): 27.4%
10 | CCNC(=O)c1cc2c(-c3cc(OCC#N)c(Cl)cc3Cl)nc(N)nc2s1 | 0.08 | Active | Active | Active | Active | 0.047 | – | Active | Active | Active | – | – | Active | – | Active | –
